Measured values reported in article PMC3431965 (The Journal of organic chemistry, 2012).
Numbering of substitutions follows the chain as printed.

Assays:
spermatogenesis = conditions: C57B1/6J-related mouse strains; cited from earlier work
human spermatogenesis = conditions: cited from earlier work
[1] = molecular target: α-glucosidase (Saccharomyces cerevisiae); test: Glycosidase inhibition assay, α-glucosidase; assay type: biochemical; conditions: substrate at Km; for α-Glc % Ra (% remaining activity at 100 µM): 100 µM compound
[2] = molecular target: β-galactosidase (Escherichia coli) (Escherichia coli, UniProt P00722); test: biochemical; conditions: for remaining activity at 100 µM: read-out: β-Gal % Ra (% remaining activity at 100 µM)
β-glucosidase (almond) = test: Glycosidase inhibition assay, β-glucosidase; assay type: biochemical; conditions: substrate at Km; for β-Glc % Ra (% remaining activity at 100 µM): 100 µM compound
How it was run: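 Enzyme is added last; incubation is 4–5 min at room temperature, then 0.2 M sodium borate (pH 9.8) quenches. Absorbance at 405 nm gives % remaining activity at 100 µM compound. IC50 comes from non-linear fitting of relative activity versus concentration to a Hill-slope equation.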

[3] = molecular target: T1, α-mannosidase (jack bean) (Canavalia ensiformis, UniProt C0HJB3); test: Glycosidase inhibition assay, α-mannosidase; assay type: biochemical; conditions: for remaining activity at 100 µM: read-out: α-Man % Ra (% remaining activity at 100 µM)
T1 sequence (C0HJB3 1-562 limits assumed): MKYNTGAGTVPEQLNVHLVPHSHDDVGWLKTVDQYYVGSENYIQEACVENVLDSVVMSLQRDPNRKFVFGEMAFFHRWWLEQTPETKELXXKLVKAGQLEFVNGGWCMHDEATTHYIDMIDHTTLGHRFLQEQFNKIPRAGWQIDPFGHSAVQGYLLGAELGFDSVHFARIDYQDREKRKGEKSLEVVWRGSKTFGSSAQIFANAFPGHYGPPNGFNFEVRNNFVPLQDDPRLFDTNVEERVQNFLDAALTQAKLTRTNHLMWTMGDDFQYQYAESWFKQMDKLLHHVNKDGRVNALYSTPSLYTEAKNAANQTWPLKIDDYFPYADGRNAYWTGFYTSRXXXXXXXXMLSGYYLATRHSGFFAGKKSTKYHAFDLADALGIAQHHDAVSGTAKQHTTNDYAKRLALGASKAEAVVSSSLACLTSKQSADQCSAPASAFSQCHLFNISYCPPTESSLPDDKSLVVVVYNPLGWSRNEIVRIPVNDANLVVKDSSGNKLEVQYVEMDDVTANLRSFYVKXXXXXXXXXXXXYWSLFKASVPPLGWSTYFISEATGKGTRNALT
T1 sequence (C0HJB3 563-981 partner limits assumed): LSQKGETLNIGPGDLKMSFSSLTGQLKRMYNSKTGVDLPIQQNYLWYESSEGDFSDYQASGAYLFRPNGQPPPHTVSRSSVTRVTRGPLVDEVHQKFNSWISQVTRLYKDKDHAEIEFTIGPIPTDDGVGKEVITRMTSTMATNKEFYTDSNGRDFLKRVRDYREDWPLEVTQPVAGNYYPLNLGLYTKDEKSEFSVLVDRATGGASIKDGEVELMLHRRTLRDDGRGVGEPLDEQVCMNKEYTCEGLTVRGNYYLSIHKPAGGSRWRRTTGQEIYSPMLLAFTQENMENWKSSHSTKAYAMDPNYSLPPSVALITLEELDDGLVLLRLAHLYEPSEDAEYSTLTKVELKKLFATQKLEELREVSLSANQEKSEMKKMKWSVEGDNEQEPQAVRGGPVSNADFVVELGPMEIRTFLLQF
How it was run: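 Enzyme starts the reaction with test compound at 100 µM. After 4–5 min at room temperature, 0.2 M sodium borate (pH 9.8) quenches it. Absorbance is read at 405 nm and reported as % remaining activity.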

[4] = molecular target: α-galactosidase (green coffee beans) (Coffea arabica, UniProt Q42656); test: biochemical; conditions: for remaining activity at 100 µM: read-out: α-Gal % Ra (% remaining activity at 100 µM)
[5] = molecular target: T2, testicular β-glucosidase 2 (Rattus norvegicus, UniProt Q5M868); test: Testicular glucosidase assay; assay type: biochemical, Long Evans (LE) rat; conditions: for β-glucosidase 2 IC50 (LE rat): rat testicular microsomes, n.i. = no inhibition at 1000 µM concentration
T2 sequence (Q5M868 1-912): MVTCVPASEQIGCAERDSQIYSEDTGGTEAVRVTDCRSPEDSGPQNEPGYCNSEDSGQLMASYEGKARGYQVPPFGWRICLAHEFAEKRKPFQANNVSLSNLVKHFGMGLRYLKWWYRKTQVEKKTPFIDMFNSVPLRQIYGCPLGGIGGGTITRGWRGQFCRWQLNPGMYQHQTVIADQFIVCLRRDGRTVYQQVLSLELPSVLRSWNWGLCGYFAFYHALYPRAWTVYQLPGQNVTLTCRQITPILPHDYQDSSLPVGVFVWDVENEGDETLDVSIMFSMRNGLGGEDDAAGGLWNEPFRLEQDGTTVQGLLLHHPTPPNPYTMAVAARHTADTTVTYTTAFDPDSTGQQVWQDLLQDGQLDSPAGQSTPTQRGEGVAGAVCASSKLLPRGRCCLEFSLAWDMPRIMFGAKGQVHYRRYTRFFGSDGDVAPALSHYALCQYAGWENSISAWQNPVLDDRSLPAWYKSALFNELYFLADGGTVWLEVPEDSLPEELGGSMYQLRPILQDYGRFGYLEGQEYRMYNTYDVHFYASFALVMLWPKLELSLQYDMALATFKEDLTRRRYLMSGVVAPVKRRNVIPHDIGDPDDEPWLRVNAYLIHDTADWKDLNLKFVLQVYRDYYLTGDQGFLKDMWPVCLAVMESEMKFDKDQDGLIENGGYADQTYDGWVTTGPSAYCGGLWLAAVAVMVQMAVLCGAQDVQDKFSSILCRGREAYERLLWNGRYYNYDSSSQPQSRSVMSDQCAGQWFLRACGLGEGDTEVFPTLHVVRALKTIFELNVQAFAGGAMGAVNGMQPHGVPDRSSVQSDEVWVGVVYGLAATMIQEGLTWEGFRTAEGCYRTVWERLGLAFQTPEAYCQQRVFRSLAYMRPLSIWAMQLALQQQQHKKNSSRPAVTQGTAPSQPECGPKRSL

[6] = test system: β-mannosidase (Roman snail); test: Glycosidase inhibition assay, β-mannosidase; assay type: biochemical; conditions: 100 µM compound; substrate at Km
How it was run: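 Test compound is at 100 µM. Enzyme addition starts the reaction, which runs 4–5 min at room temperature before quenching with 0.2 M sodium borate (pH 9.8). Absorbance is read at 405 nm and given as % remaining activity.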

[7] = molecular target: T3, ceramide-specific glucosyltransferase (Mus musculus, UniProt O88693); test: Ceramide-specific glucosyltransferase assay, mouse testicular microsomes; assay type: biochemical, C57BL/6 mouse; conditions: for ceramide-specific glucosyltransferase IC50 (C57BL/6, mouse): mouse testicular microsomes, n.i. = no inhibition at 1000 µM concentration
T3 sequence (O88693 1-394): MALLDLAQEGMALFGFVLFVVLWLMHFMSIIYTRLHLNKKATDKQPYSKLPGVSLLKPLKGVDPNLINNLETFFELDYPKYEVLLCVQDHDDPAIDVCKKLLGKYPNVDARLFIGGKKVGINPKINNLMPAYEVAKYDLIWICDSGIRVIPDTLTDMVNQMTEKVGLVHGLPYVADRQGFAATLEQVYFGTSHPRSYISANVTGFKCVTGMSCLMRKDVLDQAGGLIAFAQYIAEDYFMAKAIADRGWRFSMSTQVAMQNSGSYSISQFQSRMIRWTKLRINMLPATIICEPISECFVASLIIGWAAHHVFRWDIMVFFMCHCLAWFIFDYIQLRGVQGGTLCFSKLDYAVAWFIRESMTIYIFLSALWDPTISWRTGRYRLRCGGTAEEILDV

[8] = molecular target: T4, ceramide-specific glucosyltransferase (Rattus norvegicus, UniProt Q9R0E0); test: Ceramide-specific glucosyltransferase assay, rat testicular microsomes; assay type: biochemical, Long Evans (LE) rat; conditions: for ceramide-specific glucosyltransferase IC50 (LE rat): rat testicular microsomes, n.i. = no inhibition at 1000 µM concentration
T4 sequence (Q9R0E0 1-394): T3 sequence (O88693 1-394) with D96E, K164R, R249K, T377A

[9] = 100 µM compound, substrate at Km

β-galactosidase (Escherichia coli), sequence (P00722 2-1024): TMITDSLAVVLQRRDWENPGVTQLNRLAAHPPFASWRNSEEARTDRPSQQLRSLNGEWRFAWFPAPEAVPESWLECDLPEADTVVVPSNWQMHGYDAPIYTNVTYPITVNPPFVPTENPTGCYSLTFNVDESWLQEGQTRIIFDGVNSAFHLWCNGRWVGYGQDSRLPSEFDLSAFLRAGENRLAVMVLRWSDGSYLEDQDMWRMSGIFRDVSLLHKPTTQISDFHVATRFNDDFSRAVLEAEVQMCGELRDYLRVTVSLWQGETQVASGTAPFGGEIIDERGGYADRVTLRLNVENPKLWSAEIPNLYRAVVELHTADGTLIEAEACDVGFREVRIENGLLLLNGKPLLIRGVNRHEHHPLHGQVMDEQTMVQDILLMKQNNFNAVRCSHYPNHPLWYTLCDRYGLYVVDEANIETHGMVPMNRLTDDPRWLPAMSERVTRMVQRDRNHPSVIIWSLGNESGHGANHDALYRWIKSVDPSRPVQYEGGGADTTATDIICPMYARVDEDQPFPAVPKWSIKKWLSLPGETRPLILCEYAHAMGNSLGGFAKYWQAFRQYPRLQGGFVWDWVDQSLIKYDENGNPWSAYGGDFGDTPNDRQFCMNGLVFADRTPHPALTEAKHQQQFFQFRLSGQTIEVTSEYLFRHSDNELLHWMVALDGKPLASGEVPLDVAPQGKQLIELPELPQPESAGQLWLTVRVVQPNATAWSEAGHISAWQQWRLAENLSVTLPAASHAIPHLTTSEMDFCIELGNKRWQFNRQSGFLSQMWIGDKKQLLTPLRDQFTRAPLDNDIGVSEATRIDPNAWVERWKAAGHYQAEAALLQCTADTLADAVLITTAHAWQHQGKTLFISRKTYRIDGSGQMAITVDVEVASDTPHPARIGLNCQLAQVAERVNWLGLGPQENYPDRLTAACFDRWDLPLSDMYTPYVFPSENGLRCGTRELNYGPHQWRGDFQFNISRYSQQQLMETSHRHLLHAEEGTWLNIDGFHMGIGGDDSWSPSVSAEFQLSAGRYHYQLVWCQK
α-galactosidase (green coffee beans), sequence (Q42656 16-378): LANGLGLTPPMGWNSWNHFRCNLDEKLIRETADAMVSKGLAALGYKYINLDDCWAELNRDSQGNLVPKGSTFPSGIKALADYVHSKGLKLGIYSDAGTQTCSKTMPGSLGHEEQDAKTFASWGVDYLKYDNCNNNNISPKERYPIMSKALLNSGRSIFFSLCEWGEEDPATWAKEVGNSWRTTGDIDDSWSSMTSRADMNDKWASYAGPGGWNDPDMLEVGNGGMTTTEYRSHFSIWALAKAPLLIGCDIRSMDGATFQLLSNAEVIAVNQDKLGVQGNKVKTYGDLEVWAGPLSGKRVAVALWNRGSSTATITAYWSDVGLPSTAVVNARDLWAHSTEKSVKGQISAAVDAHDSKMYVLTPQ

IC50 ([1]; read-out: α-Glc IC50)	Compound	effect on spermatogenesis (spermatogenesis)	effects on human spermatogenesis (human spermatogenesis)	remaining activity at 100 µM [2]	β-Glc % Ra (% remaining activity at 100 µM) (β-glucosidase (almond))	remaining activity at 100 µM [3]	remaining activity at 100 µM [4]	IC50 [5]	α-Glc % Ra (% remaining activity at 100 µM) [1]	β-Man % Ra (% remaining activity at 100 µM) [6]	IC50 [7]	IC50 [8]	ceramide-specific glucosyltransferase IC50 (C57BL/6, mouse) [7]	ceramide-specific glucosyltransferase IC50 (LE rat) [8]	β-Gal % Ra (% remaining activity at 100 µM) [2, 9]	α-Man % Ra (% remaining activity at 100 µM) [3, 9]	α-Gal % Ra (% remaining activity at 100 µM) [4, 9]	β-glucosidase 2 IC50 (LE rat) [5]	IC50 (β-glucosidase (almond); read-out: β-Glc IC50)
1030 µM	CCCCN1C[C@H](O)[C@@H](O)[C@H](O)[C@H]1CO [NB-DNJ, N-butyldeoxynojirimycin]	active	no discernible effects	–	–	–	–	–	–	–	–	–	–	–	–	–	–	–	–
–	CCCCCCCCCN1[C@H](CO)C(O)[C@H]1CO [Compound 23, ((2R,4R)-3-Hydroxy-1-nonylazetidine-2,4-diyl)dimethanol]	–	–	88%	95%	100%	99%	> 300 µM	100%	115%	> 300 µM	> 300 µM	–	–	–	–	–	–	–
–	CCCCCCCCCN1C/C=C\[C@@H](O)[C@H](O)[C@@H](O)C1 [Compound 4, (3S,4S,5R,Z)-1-Nonyl-1,2,3,4,5,8-hexahydroazocine-3,4,5-triol]	–	–	90%	44%	100%	100%	904 µM	90%	99%	–	–	n.i.	n.i.	–	–	–	–	–
–	CCCCN1[C@@H](CO)C(O)[C@@H]1CO [Compound 26, ((2S,4S)-1-Butyl-3-hydroxyazetidine-2,4-diyl)dimethanol]	–	–	96%	82%	98%	98%	> 300 µM	90%	95%	> 300 µM	> 300 µM	–	–	–	–	–	–	–
–	CCCCN1C[C@@H](O)[C@@H](O)[C@@H](O)[C@H](O)[C@@H](O)C1 [Compound 5, (3S,4R,5S,6R,7R)-1-Butylazocane-3,4,5,6,7-pentaol]	–	–	–	87%	–	–	–	89%	100%	–	–	n.i.	n.i.	95%	100%	100%	did not show inhibitory activity and n.i.	–
–	CCCCN1CCC[C@@H](O)[C@H](O)[C@@H](O)C1 [Compound 1, (3S,4S,5R)-1-Butylazocane-3,4,5-triol]	–	–	98%	37%	100%	100%	–	93%	100%	–	–	n.i.	n.i.	–	–	–	did not show inhibitory activity and n.i.	87 µM
